From ChEMBL document CHEMBL1123512, “Synthesis and biological activity of analogues of beta-chlornaltrexamine and beta-funaltrexamine at opioid receptors” (J Med Chem, 1986)

Legend:
[1] = biological target: T1, Opioid receptor (Mus musculus) (UniProt P42866+P32300+P33534); assay: Percent inhibition against opioid receptor in mouse vas deferens at 1 uM; assay type: tissue-based
[2] = biological target: T1, Opioid receptor (Mus musculus); assay: Compound was tested for agonist activity against opioid receptor in mouse vas deferens; assay type: functional, tissue-based
[3] = biological target: T2, Opioid receptors; mu/kappa/delta (Homo sapiens, UniProt P41145+P41143+P35372); assay: Irreversible antagonistic activity against opioid receptor in electrically stimulated longitudinal muscle of guinea pig ileum expressed as IC50 of EK by IC50 of control; assay type: functional, tissue-based
Outline: (§1)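 Guinea pig ileum longitudinal muscle was exposed to ligand at 200 nM for 30 min, then washed thoroughly (30 times), and challenged with morphine or ethylketazocine (EK). The value is the agonist IC50 in the treated preparation divided by the control IC50 in the same preparation.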

[4] = biological target: T2, Opioid receptors; mu/kappa/delta; assay: (§2) Compound was tested for agonist activity against opioid receptor in electrically stimulated longitudinal muscle of guinea pig ileum; assay type: functional, tissue-based; conditions: Cavia porcellus, target entry is the homologue from another species
[5] = Reversible antagonistic activity against opioid receptor in electrically stimulated longitudinal muscle of guinea pig ileum expressed as IC50 of morphine by IC50 of control; assay type: functional
Outline: (§3)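 In guinea pig ileum longitudinal muscle, morphine or ethylketazocine (EK) was tested in the presence of ligand at 10 nM, without washing. The value is the agonist IC50 in the treated preparation divided by the control IC50 in the same preparation.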

[6] = biological target: T2, Opioid receptors; mu/kappa/delta; assay: (§4) Compound was tested for irreversible antagonistic activity against opioid receptor in mouse vas deferens; assay type: functional, tissue-based
[7] = biological target: T2, Opioid receptors; mu/kappa/delta; assay: Irreversible antagonistic activity against opioid receptor in electrically stimulated longitudinal muscle of guinea pig ileum expressed as IC50 of morphine by IC50 of control; assay type: functional, tissue-based; outline: as §1
[8] = Reversible antagonistic activity against opioid receptor in electrically stimulated longitudinal muscle of guinea pig ileum expressed as IC50 of EK by IC50 of control; assay type: functional; outline: as §3
[9] = biological target: T2, Opioid receptors; mu/kappa/delta; assay: Percent inhibition against opioid receptor in electrically stimulated longitudinal muscle of guinea pig ileum at 100 nM; assay type: tissue-based; conditions: Cavia porcellus, target entry is the homologue from another species
[10] = biological target: T2, Opioid receptors; mu/kappa/delta; assay: as §4; assay type: functional, tissue-based; remark: listed apart in the source
[11] = biological target: T1, Opioid receptor (Mus musculus); assay: Compound was tested for irreversible antagonistic activity against opioid receptor in mouse vas deferens at 3 uM; assay type: functional, tissue-based
[12] = biological target: T2, Opioid receptors; mu/kappa/delta; assay: as §2; assay type: functional, tissue-based, Cavia porcellus; conditions: target entry is the homologue from another species
[13] = biological target: T2, Opioid receptors; mu/kappa/delta; assay: Compound was tested for irreversible antagonistic activity against opioid receptor in mouse vas deferens expressed as IC50 of DADLE by IC50 of control; assay type: functional, tissue-based
[14] = biological target: T2, Opioid receptors; mu/kappa/delta; assay: Percent inhibition against opioid receptor in electrically stimulated longitudinal muscle of guinea pig ileum at 1 uM; assay type: tissue-based; conditions: Cavia porcellus, target entry is the homologue from another species
[15] = biological target: T2, Opioid receptors; mu/kappa/delta; assay: Compound was tested for irreversible antagonistic activity against opioid receptor in mouse vas deferens expressed as IC50 of morphine by IC50 of control; assay type: functional, tissue-based
[16] = biological target: T1, Opioid receptor (Mus musculus); assay: Percent inhibition against opioid receptor in mouse vas deferens at 3 uM; assay type: tissue-based

T2 sequence (P35372 whole entry, looked up): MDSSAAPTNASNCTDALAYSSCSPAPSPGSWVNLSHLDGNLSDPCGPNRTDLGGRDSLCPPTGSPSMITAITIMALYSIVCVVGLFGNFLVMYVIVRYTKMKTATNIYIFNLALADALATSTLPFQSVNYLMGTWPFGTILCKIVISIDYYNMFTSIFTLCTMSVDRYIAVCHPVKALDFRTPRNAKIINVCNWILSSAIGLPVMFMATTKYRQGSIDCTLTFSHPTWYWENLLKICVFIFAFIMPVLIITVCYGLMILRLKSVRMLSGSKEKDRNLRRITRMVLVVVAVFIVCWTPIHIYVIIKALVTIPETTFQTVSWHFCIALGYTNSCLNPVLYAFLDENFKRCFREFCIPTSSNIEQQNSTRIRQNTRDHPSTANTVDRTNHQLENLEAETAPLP
T2 sequence (P41143 whole entry, looked up): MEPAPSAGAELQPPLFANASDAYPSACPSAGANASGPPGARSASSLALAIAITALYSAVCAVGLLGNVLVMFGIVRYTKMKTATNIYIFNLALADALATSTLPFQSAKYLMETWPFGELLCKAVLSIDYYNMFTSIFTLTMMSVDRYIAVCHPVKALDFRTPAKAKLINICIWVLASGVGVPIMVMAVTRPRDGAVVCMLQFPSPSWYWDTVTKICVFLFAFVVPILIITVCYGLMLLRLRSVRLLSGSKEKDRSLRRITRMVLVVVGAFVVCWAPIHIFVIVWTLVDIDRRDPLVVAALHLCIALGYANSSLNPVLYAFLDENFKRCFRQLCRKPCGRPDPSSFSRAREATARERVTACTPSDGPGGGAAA
T2 sequence (P41145 whole entry, looked up): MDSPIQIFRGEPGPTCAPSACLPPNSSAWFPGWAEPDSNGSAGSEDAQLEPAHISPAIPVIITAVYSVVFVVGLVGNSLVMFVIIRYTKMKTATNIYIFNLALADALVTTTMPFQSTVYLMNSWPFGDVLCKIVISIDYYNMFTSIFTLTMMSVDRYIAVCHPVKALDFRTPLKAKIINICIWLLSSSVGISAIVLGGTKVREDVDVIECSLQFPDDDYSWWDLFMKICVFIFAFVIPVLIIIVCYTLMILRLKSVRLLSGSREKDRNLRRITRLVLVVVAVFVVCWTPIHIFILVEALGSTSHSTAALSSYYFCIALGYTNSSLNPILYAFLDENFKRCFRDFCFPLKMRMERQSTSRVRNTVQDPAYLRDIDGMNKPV
T1 sequence (P32300 whole entry, looked up): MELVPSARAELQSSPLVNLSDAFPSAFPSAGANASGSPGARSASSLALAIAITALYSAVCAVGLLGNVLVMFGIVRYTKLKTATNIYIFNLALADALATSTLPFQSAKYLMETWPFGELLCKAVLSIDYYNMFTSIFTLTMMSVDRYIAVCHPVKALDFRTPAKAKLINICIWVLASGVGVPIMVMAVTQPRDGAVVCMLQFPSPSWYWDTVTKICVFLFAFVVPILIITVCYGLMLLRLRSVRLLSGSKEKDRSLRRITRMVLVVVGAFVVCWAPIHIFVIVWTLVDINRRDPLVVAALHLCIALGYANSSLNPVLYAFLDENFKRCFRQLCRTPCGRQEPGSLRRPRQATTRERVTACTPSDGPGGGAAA
T1 sequence (P33534 whole entry, looked up): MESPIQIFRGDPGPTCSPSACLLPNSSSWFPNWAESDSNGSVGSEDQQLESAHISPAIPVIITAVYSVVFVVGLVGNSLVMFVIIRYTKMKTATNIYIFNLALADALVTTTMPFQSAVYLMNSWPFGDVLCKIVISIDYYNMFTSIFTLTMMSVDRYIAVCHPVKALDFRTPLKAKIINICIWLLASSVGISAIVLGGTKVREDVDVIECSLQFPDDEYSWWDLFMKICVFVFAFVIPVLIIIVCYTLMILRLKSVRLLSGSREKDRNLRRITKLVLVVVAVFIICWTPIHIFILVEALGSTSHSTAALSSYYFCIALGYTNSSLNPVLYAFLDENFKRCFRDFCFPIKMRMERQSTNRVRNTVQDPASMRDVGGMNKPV
T1 sequence (P42866 whole entry, looked up): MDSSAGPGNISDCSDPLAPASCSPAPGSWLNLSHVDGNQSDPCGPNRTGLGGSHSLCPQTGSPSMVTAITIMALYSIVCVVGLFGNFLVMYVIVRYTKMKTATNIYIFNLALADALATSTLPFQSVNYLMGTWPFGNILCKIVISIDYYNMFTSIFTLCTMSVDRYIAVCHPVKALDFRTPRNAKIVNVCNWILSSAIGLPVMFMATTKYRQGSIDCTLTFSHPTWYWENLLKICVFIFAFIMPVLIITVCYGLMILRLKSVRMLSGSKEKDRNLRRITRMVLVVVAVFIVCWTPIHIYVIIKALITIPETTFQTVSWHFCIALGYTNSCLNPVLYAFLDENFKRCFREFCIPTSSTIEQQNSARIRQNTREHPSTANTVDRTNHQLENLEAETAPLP

Work on `CCOC(=O)/C=C/C(=O)NCC(=O)NCC(=O)NCC(=O)N[C@@H]1CC[C@@]2(O)C3Cc4ccc(O)c5c4C2(CCN3CC2CC2)[C@H]1O5` (stereo partly specified) yielded an inhibition [1] of 61%, an IC30 [2] of 20 nM and a Ratio [3] of 0.8. For the same compound, the IC20 [4] was 10 nM, the Ratio [5] was 12.3 and the Ratio [6] was 1.2. For the same compound, the Ratio [7] was 1.3, the Ratio [8] was 3.3 and the inhibition [9] was 45%.
For `CCOC(=O)/C=C/C(=O)NCC(=O)NCC(=O)N[C@@H]1CC[C@@]2(O)C3Cc4ccc(O)c5c4C2(CCN3CC2CC2)[C@H]1O5` (stereo partly specified), the Ratio [10] was 1.2, the inhibition [1] was 59% and the IC30 [2] was 10 nM. For the same compound, the Ratio [3] was 1.3, the IC20 [4] was 10 nM and the Ratio [5] was 16.8. For the same compound, the Ratio [6] was 4.3, the Ratio [7] was 3.9 and the Ratio [8] was 4.8. It also gave an inhibition [9] of 45%.
In the case of `O=C(CN(CCCl)CCCl)N[C@@H]1CC[C@@]2(O)C3Cc4ccc(O)c5c4C2(CCN3CC2CC2)[C@H]1O5` (stereo partly specified), the inhibition [11] is reported as 54%, the inhibition [1] is reported as 55% and the IC30 [2] is reported as 20 nM. It also gave a Ratio [3] of 12.3, an IC50 [12] of 3.8 nM and a Ratio [13] of 4. For the same compound, the Ratio [7] was 27.4.
Work on `CCOC(=O)/C=C/C(=O)NCC(=O)N[C@@H]1CC[C@@]2(O)C3Cc4ccc(O)c5c4C2(CCN3CC2CC2)[C@H]1O5` (stereo partly specified) yielded an IC30 [2] of 7 nM, an inhibition [14] of 42% and a Ratio [3] of 2. The IC30 [4] was 10 nM, the Ratio [5] was 2.5 and the Ratio [15] was 1.8. It also gave a Ratio [13] of 0.8, a Ratio [7] of 0.6 and an inhibition [16] of 56%. For the same compound, the Ratio [8] was 2.5.
